Source: ChEMBL document CHEMBL2412985, “Peroxisome proliferator-activated receptor delta antagonists inhibit hepatitis C virus RNA replication” (Bioorg Med Chem Lett, 2013)
Activity calls are given as the source filed them. The rule behind the calls is not given here.

What was measured:
[1] = biological target: T1, Peroxisome proliferator-activated receptor alpha (Homo sapiens) (UniProt Q07869); assay: Antagonist activity at human PPARalpha assessed as effect on TIPP-703-induced activity at 10 uM
T1 sequence (whole entry): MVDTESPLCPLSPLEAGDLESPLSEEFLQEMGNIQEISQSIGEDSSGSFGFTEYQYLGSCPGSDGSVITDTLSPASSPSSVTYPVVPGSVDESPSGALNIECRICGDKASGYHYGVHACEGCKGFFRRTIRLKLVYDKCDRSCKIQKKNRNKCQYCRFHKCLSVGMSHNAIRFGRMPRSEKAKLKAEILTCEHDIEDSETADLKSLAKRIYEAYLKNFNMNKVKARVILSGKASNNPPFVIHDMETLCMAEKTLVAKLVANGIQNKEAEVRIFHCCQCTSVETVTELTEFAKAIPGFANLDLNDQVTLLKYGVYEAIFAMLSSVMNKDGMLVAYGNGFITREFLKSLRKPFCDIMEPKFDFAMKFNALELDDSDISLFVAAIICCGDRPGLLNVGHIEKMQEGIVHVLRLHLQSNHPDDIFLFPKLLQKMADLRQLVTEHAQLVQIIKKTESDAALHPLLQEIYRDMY
Summary of the method: (§1)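 Antagonism was measured against stimulation by the hPPAR-pan agonist, with test compound co-applied and the result expressed as % inhibition.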

[2] = biological target: T2, Peroxisome proliferator-activated receptor delta (Homo sapiens, UniProt Q03181); assay: Antagonist activity at human PPARdelta assessed as effect on TIPP-703-induced activity; summary of the method: as §1
T2 sequence (Q03181 whole entry): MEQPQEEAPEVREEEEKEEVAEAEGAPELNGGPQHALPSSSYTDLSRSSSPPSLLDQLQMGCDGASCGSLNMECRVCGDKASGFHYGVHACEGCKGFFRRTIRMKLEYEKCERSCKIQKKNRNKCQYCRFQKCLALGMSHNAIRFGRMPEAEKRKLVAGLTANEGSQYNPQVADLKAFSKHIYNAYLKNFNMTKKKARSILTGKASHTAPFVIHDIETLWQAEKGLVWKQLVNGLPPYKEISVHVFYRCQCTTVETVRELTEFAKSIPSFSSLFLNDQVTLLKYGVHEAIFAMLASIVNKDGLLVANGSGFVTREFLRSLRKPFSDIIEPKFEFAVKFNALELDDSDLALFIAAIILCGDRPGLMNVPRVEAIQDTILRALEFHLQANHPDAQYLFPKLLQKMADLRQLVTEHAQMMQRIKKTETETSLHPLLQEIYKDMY

[3] = Cytotoxicity against […] OR6 cells after 72 hrs by WST1 assay; format: cell-based
Summary of the method: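 OR6 cells were seeded at 1 × 10³ per well in triplicate and treated at three or four concentrations for 72 h. Viability was read by WST-1 proliferation assay, and CC₅₀ was determined.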

[4] = Selectivity index, ratio of CC50 for […] OR6 cells to ED50 for HCV
Summary of the method: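 SI was calculated as CC₅₀ (WST-1 viability of OR6 cells, 72 h) divided by EC₅₀ (HCV replicon Renilla luciferase inhibition, 72 h).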

[5] = test system: Hepatitis C virus; assay: Antiviral activity against HCV infected in […] OR6 cells assessed as inhibition of viral RNA replication after 72 hrs by luciferase reporter gene assay; format: functional, Hepacivirus hominis; details: for EC50: OR6, 72 h, read-out: ED50 (the source's name)
Summary of the method: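 OR6 cells carry genome-length HCV RNA with a Renilla luciferase reporter. Cells were plated at 2 × 10⁴ per well, at least in triplicate, and cultured 24 h. They were then exposed to compound for 72 h, lysed in Renilla lysis reagent, and luciferase activity was read. The top test concentration was set from prior WST-1 viability at about 80% relative activity.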

[6] = species: Homo sapiens; assay: Selectivity ratio of human PPARdelta to human PPARalpha
[7] = biological target: T3, Peroxisome proliferator-activated receptor delta (Homo sapiens) (UniProt Q03181); assay: Antagonist activity at human PPARdelta assessed as effect on TIPP-703-induced activity at 10 uM
T3 sequence (whole entry): T2 sequence (Q03181 whole entry)
Summary of the method: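 Antagonism measured as % inhibition of hPPARδ activity stimulated by a co-added hPPAR pan-agonist held at a fixed level of […].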

Question: With `CCOc1ccc(-c2ccc(C(=O)O)cc2C)cc1CNC(=O)c1ccc(C(F)(F)F)cc1F` as the molecule, how does the inhibition [1] read?
Answer: 49.5%

Question: What about the IC50 ([2]; read-out: IC50) of the same molecule?
Answer: 0.028 µM

Question: What about the CC50 at 72 h [3] of the same molecule?
Answer: 3.9 µM

Question: And the “Selectivity Index” value [4]?
Answer: 10

Question: And the EC50 [5]?
Answer: 0.39 µM

Question: Which IC50 [2] does the source give for `CCCCOc1ccc(-c2ccc(C)c(C(=O)O)c2)cc1CNC(=O)c1ccc(C(F)(F)F)cc1` here?
Answer: Not Active

Question: And the ED50 ([5]; Hepacivirus hominis)?
Answer: inactive

Question: For `CCCCOc1ccc(-c2ccc(C(=O)O)cc2F)cc1CNC(=O)c1ccc(C(F)(F)F)cc1`, which inhibition [1] is on record?
Answer: 25.4%

Question: What about the IC50 ([2]; read-out: IC50) of the same molecule?
Answer: 0.1 µM

Question: And the CC50 at 72 h [3]?
Answer: 8.1 µM

Question: What about the “Selectivity Index” value [4] of the same molecule?
Answer: 2.1

Question: And the EC50 [5]?
Answer: 3.9 µM

Question: Which results are given for `CCCCOc1ccc(-c2ccc(C(=O)O)o2)cc1CNC(=O)c1ccc(C(F)(F)F)cc1`?
Answer: IC50 [2]: Not Active; ED50 ([5]; Hepacivirus hominis): inactive

Question: Which IC50 [2] does the source give for `CCCCOc1ccc(-c2ccc(C(=O)O)cn2)cc1CNC(=O)c1ccc(C(F)(F)F)cc1` here?
Answer: Not Active

Question: What about the ED50 ([5]; Hepacivirus hominis) of the same molecule?
Answer: inactive

Question: For `CCCCOc1ccc(-c2ccc(C(=O)O)nc2)cc1CNC(=O)c1ccc(C(F)(F)F)cc1`, which IC50 [2] is on record?
Answer: Not Active

Question: What about the ED50 ([5]; Hepacivirus hominis) of the same molecule?
Answer: inactive

Question: What does the source list for `CCCOc1ccc(-c2ccc(C(=O)O)cc2C)cc1CNC(=O)c1ccc(C(F)(F)F)cc1F`?
Answer: inhibition [1]: 49.5%; IC50 ([2]; read-out: IC50): 0.029 µM; CC50 at 72 h [3]: 2.2 µM; Selectivity Index [4]: 11; EC50 [5]: 0.22 µM

Question: For `COC(=O)c1sccc1S(=O)(=O)Nc1ccc(Nc2ccccc2)cc1OC`, which Activity ([5]; Hepacivirus hominis) is on record?
Answer: inactive

Question: What does the source list for `CCCCOc1ccc(-c2ccc(C(=O)O)cc2Cl)cc1CNC(=O)c1ccc(C(F)(F)F)cc1`?
Answer: inhibition [1]: 30.7%; IC50 ([2]; read-out: IC50): 0.013 µM; CC50 at 72 h [3]: 3.2 µM; Selectivity Index [4]: 1.8; EC50 [5]: 1.8 µM

Question: Which inhibition [1] does the source give for `CCCCOc1ccc(-c2ccc(C(=O)O)cc2C)cc1CNC(=O)c1ccc(C(F)(F)F)cc1` here?
Answer: 12.6%

Question: And the IC50 ([2]; read-out: IC50)?
Answer: 0.019 µM

Question: What about the CC50 at 72 h [3] of the same molecule?
Answer: 2.5 µM

Question: And the Selectivity Index [4]?
Answer: 11

Question: What about the inhibition ([5]; Hepacivirus hominis) of the same molecule?
Answer: Dose-dependent effect

Question: What about the EC50 [5] of the same molecule?
Answer: 0.22 µM

Question: And the Selectivity ratio [6]?
Answer: 1000

Question: What does the source list for `NC(=O)c1ncn([C@@H]2O[C@H](CO)[C@@H](O)[C@H]2O)n1` [RIBAVIRIN]?
Answer: CC50 at 72 h [3]: 100 µM; inhibition [7]: inactive; Selectivity Index [4]: 18; EC50 [5]: 5.6 µM

Question: What does the source list for `CCCCCOc1ccc(-c2ccc(C(=O)O)cc2C)cc1CNC(=O)c1ccc(C(F)(F)F)cc1F`?
Answer: inhibition [1]: 23.3%; IC50 ([2]; read-out: IC50): 0.092 µM; CC50 at 72 h [3]: 2.7 µM; Selectivity Index [4]: 5; EC50 [5]: 0.53 µM

Question: With `CCCCOc1ccc(-c2cc(C(=O)O)ccc2C)cc1CNC(=O)c1ccc(C(F)(F)F)cc1` as the molecule, how does the IC50 [2] read?
Answer: Not Active

Question: And the ED50 ([5]; Hepacivirus hominis)?
Answer: inactive

Question: Which inhibition [1] does the source give for `O=C(Nc1ccncc1)c1cc([N+](=O)[O-])ccc1Cl` here?
Answer: 31.8%

Question: And the IC50 ([2]; read-out: IC50)?
Answer: > 10 µM

Question: And the CC50 at 72 h [3]?
Answer: 2.7 µM

Question: And the “Selectivity Index” value [4]?
Answer: 0.55

Question: And the EC50 [5]?
Answer: 4.9 µM
